Assay results taken from paper PMC9250355 (Molecular Biology of the Cell, 2022).

B1: GST-Cdc15C1 (residues 600–end) (domain or fragment)
chain: MRRRQSTSVDDEAPVSLSKTSSSTRLNGLGYHSRNTSIASDIDGVPKKSTLGAPPAAHTSAQMQRMSNSFASQTKQVFGEQRTENSARESLRHSRSNMSRSPSPMLSRRSSTLRPSFERSASSLSVRQSDVVSPAPSTRARGQSVSGQQRPSSSMSLYGEYNKSQPQLSMQRSVSPNPLGPNRRSSSVLQSQKSTSSNTSNRNNGGYSGSRPSSEMGHRYGSMSGRSMRQVSQRSTSRARSPEPTNRNSVQSKNVDPRATFTAEGEPILGYVIALYDYQAQIPEEISFQKGDTLMVLRTQEDGWWDGEIINVPNSKRGLFPSNFVQTV

How the values were obtained:
[1] = system: S. pombe strains (pxl1 wild type and pxl1 mutants); test: Serial dilution growth assay in the presence of LatA; type: cell-based; conditions: low-dose LatA (0.20 μM), 32°C
Outline: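 Strains were grown in liquid YE at 25°C. Three 10-fold serial dilutions starting at 4 × 10^6 cells/ml were spotted on YE agar containing 0.20 µM LatA or DMSO. Plates were incubated at 32°C for 2–5 d, then colonies were imaged by scanner.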

[2] = molecular target: Pxl1 PxxP^6 peptide (residues 177–188), biotin-labeled (S. pombe)

Molecule | sensitivity of pxl1 mutants to LatA [1] | Kd [2]
C/C1=C/C(=O)O[C@@H]2C[C@@H](CC[C@H](C)/C=C\C=C\CC1)O[C@@](O)([C@@H]1CSC(=O)N1)C2 [LatA, latrunculin A] | no evidence of sensitivity | –
B1 | – | 1900 nM
